# Test results from PubChem BioAssay AID2445 (The Scripps Research Institute Molecular Screening Center, 2010).
# In all, about 320,000 compounds went through this assay and about 200 (0.062%) were called active. The entries come from a sample that favours actives as a whole. Values without a mark were called inactive.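 Rule for the calls: active = activation above that plate's cutoff, the mean activation of tested compounds plus 3 SD (cut at about 6.6% in these data, passing the limit was not always enough); inactive = the rest.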
# Biological target: Oxytocin receptor (Homo sapiens) (UniProt P30559)
# Assay: enhancers of oxytocin-evoked OXTR calcium signal – fluorescence, CHO-OTR cells, Fluo-8 calcium, primary screen (AID 2445);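 note: 100% uses oxytocin at 75 nM as the full agonist control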
# Details: Fluo-8 calcium fluorescence, potentiator mode, at 3 µM, hits give high values, 0% = oxytocin EC15, 100% = EC100
# Procedure, shortened: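 Assay system: CHO cell line stably expressing human OTR. Reagent: EC15 oxytocin agonist. Dosing: single dose, 3.0 µM nominal final compound concentration. Timing: compound 6 min at room temperature before oxytocin, 100 s read. Signal: kinetic Fluo-8 calcium fluorescence. Controls: oxytocin EC15 low and EC100 high.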
# Oxytocin receptor (Homo sapiens), sequence (P30559 whole entry, looked up): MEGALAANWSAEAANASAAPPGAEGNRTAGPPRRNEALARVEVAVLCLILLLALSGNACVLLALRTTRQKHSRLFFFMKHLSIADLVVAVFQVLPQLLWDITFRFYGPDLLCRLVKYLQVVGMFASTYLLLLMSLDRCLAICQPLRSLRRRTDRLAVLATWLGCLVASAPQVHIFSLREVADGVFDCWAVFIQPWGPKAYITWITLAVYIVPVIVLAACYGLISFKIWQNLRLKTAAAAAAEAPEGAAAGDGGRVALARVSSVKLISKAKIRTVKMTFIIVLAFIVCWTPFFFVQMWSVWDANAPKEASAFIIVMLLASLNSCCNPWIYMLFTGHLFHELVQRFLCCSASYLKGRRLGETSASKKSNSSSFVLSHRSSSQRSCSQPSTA
row,Compound,activation
1,CC1CCCC(NC(=O)CSc2nccn2C)C1C (configuration not stated),-21.1%
2,CC(C)CCn1c(CN(C)Cc2ccccc2)nc2c1c(=O)n(C)c(=O)n2C,-2.79%
3,CCc1cc2c(SCC(=O)Nc3ncc(Cl)c(C)c3Cl)ncnc2s1,-3.54%
4,CCOc1ccc(CNC(=O)CCC(=O)N2CCSc3ccccc32)cc1,-5.95%
5,COc1ccc(NC(=O)CC(NC(C)c2ccccc2)C(=O)O)cc1 (configuration not stated),1.93%
6,CC(C)N1C(=S)SC(C)(C)C1n1oc(=O)n(-c2ccc(Cl)c(Cl)c2)c1=O (configuration not stated),-15.1%
7,Cc1nc(CNS(=O)(=O)c2ccc(Oc3ccccc3)cc2)cs1,-14.3%
8,O=C(NCCc1ccccn1)c1cc(C(=O)C2CCCCC2)c[nH]1,-8.37%
9,CSc1nnnn1-c1c(C)cc(C)cc1C,-1.91%
10,CN(C(=O)c1cccc(NC(=O)Cc2ccc([N+](=O)[O-])cc2)c1)C1CCC1,-0.31%
11,Nc1cc(OC(=O)c2ccccc2Br)nn1S(=O)(=O)c1ccccc1,-18.3%
12,COCCCNC(=O)CSc1nc2ccc(N3CCOCC3)cc2c(=O)n1CCc1ccccc1,-1.26%
13,CS(=O)(=O)N(Cc1nc2sc3c(c2c(=O)[nH]1)CCCC3)C1CCCCC1,-9.15%
14,O=C(COC(=O)Cn1cnc2ccccc21)Nc1cccc2c1C(=O)c1ccccc1C2=O,-2.58%
15,Cc1ccc(CNC(=O)C2CCCN2S(=O)(=O)c2ccc3c(c2)C(C)(C)C(=O)N3C)cc1 (configuration not stated),-1.94%
16,Cc1ccc(-c2nnc(-n3nnc4ccccc43)c3ccccc23)cc1,-11.2%
17,Cc1ccc(-n2ncc3c2CC(C)(C)CC3NC(=O)CCc2cnn(C)c2)cc1 (configuration not stated),-3.78%
18,CC(CNC(=O)c1ccc(N)cc1)NC(=O)c1ccc(N)cc1 (configuration not stated),-7.37%
19,CC(C)=CCc1c(O)c(CC=C(C)C)c2occ(-c3ccc(O)cc3)c(=O)c2c1O,-5.45%
20,O=C(NCCCN1CCCCC1)C1CCCN(c2ncnc3c2nc2n3CCCCC2)C1 (configuration not stated),-5.62%
21,C=CCN(N=Nc1cccc([N+](=O)[O-])c1)c1cccc([N+](=O)[O-])c1,-14.2%
22,O=C(COC(=O)c1cc(=O)[nH]c2ccccc12)Nc1nc(-c2cccc(Br)c2)cs1,2.69%
23,O=C1/C(=C/c2ccc3c(c2)OCO3)Oc2cc(OCC(=O)N3CC(O)C[C@H]3C(=O)O)ccc21 (some centres not stated),-2.05%

row,Compound,activation
1,O=C(OCCN1C(=O)c2ccccc2C1=O)[C@@H]1CC(O)CN1S(=O)(=O)c1ccccc1[N+](=O)[O-] (some centres not stated),-5.05%
2,Cc1noc(C)c1NC(=O)Nc1ccc2c(c1)C(=O)N([C@H](C)CO)C[C@H](C)[C@@H](CN(C)C(=O)Nc1ccccc1)O2,-1.66%
3,COc1cc2c(cc1OC)C(=O)NCC(C)(C)O2,0.49%
4,CCCCNc1c(-c2cccc(Sc3ccc(OC)cc3)c2)nc2ccccn12,-2.7%
5,CCCOc1ccccc1C1CC(=O)Nc2cc3c(cc21)OCO3 (configuration not stated),-15.5%
6,Cc1ccc(OCC(O)CN2CCN(CC(O)COc3ccc(C)cc3Cl)CC2)c(Cl)c1 (configuration not stated),12.6% (active)
7,CCCCNc1c(-c2ccc(OC)c(Sc3ccc(OC)cc3)c2)nc2ccc(Cl)cn12,13.1% (active)
8,Cc1ccc(S(=O)(=O)NC2(C(F)(F)F)NC(=O)N(CCc3ccccc3)C2=O)cc1 (configuration not stated),-18.6%
9,O=C(O)c1ccc2c(=O)n3c(nc2c1)/C(=C/c1ccc(OC(F)F)cc1OC(F)F)CC3,1.58%
10,COC(=O)C1CCN(C(=O)COC(=O)c2cc(S(=O)(=O)N3CCOCC3)ccc2C)CC1,-5.03%
11,O=C(CNC(=O)c1ccc2ccccc2c1)Nc1ncccc1O,1.14%
12,CCC(C)N(C(=O)COC(=O)C1C(C(=O)OC)=C(C)NC(C)=C1C(=O)OC)C1CCS(=O)(=O)C1 (configuration not stated),-7.92%
13,CCOC(=O)N1CCN(Cc2oc(CO)cc(=O)c2O)CC1,-9.68%
14,Cc1cccc(N2CCN(C(=O)CN(C)S(=O)(=O)c3ccc4c(c3)CCC(=O)N4)CC2)c1C,-9.67%
15,Cc1nc(-c2ccc(F)cc2)c(CC(=O)N2CCN(S(=O)(=O)c3ccc(F)cc3)CC2)s1,-7.74%
16,c1ccc(-c2cn3c(n2)CCc2ccc4cccnc4c2-3)cc1,0.09%
17,COc1ccc(Br)c2c1C(=O)CC2,-5.51%
18,COC(=O)C1=C[C@@H](C(=O)OC)[C@@H]2C3=C(C(=O)[C@]2(C)NC(=O)c2ccccc2)[C@H](C)n2c(=O)n(C)c(=O)n2[C@@H]3C1,-11.9%
19,Cc1ccc2c(c1)C(O)(CC(=O)c1cccc(-n3cccc3)c1)C(=O)N2 (configuration not stated),-5.12%
20,CN(C)c1cc(N)c2ccccc2n1 (tested in a mixture with another compound),-14.8%
21,CC1CCC(NS(=O)(=O)c2ccc3c(c2)CC(=O)N3)CC1 (configuration not stated),-7.03%
22,O=C(NC1CCCCCCC1)c1cccs1,-9.53%
23,COc1ccc2c(c1)CC[C@@H]1[C@@H]2CC[C@]2(C)C(=O)CC[C@@H]12,-6.25%

row,Compound,activation
1,Cc1cc(NC(=O)CSc2nc(=O)cc(N)n2-c2ccc(F)cc2)no1,0.45%
2,CC(C)(CNC(=O)CNC(=O)C1CCCCC1)N1CCOCC1,-6.61%
3,Cc1ccccc1CCN(CC(=O)NC1CCCCC1)C(=O)c1csnn1,-12.1%
4,CCOC(=O)c1ccccc1NC(=O)c1c(N)n(C)c(=O)[nH]c1=O,-5.38%
5,COc1cccc(NC(=O)CSc2nnc(Cc3ccc(OC)c(OC)c3)o2)c1,-7.75%
6,O=C(NC(=S)Nc1ccccc1N1CCCCC1)c1ccc(F)cc1,25.2% (active)
7,CCOC(=O)[C@H]1[C@H]2COc3cc(OC)ccc3[C@@H]2N2C(=O)N(c3ccc(Br)cc3)C(=O)[C@@]12C,-10.7%
8,Cc1ccc(S(=O)(=O)Nc2nc(CN3CCOCC3)nc3sc(C)c(C)c23)cc1,4.74%
9,CC(C)CN(C(=O)CSc1ncnc2sccc12)C1CCS(=O)(=O)C1 (configuration not stated),-5.65%
10,Cc1nc2cc(NCc3cccs3)ccc2n1C,-14.8%
11,O=C(CN(Cc1ccccc1)C(=O)CCC(=O)Nc1ccccn1)NCCc1ccccc1,-8.23%
12,CCOC(=O)C1=C(C)OC(N)=C(C#N)C1c1cncc(-c2ccc(F)cc2)c1 (configuration not stated),-4.76%
13,CC(OC(=O)c1c(F)cccc1F)C(=O)NCCC1=CCCCC1 (configuration not stated),-1.25%
14,O=C(Nn1cc(C(=O)N2CCN(c3ccccc3F)CC2)c2ccccc2c1=O)c1cnccn1,-16.9%
15,c1ccc2c(-c3nn4nnnc4c4ccccc34)cccc2c1,-11%
16,COC(=O)C1(C)CC1(c1ccccc1)c1ccccc1 (configuration not stated),-14.7%
17,CCN(CC(=O)NCc1cccs1)C(=O)c1cccc(S(=O)(=O)Nc2ccccc2OC)c1,-5.42%
18,O=C(COC(=O)c1ccc(F)cc1F)Nc1ncccn1,-2.64%
19,COc1ccccc1CNS(=O)(=O)CC12CCC(CC1=O)C2(C)C (configuration not stated),-12.6%
20,CCCCn1c(N)c(N(CC(C)C)C(=O)CSc2ccc([N+](=O)[O-])cc2)c(=O)[nH]c1=O,1.02%
21,NS(=O)(=O)c1cc(C(=O)OCC(=O)NNC(=O)c2ccccc2)ccc1Cl,-5.64%
22,CCCCCCCCCCCCN1[C@@H](CC(C)=O)c2cc(F)cc(F)c2S1(=O)=O,9.85%
23,Cc1cc(C)cc(NC(=O)CN2C(=O)c3ccccc3C2=O)c1,-3.2%

row,Compound,activation
1,COC(=O)c1ccc(C2CC(=O)Nc3cc(OC)c(OC)cc32)cc1 (configuration not stated),-2.55%
2,O=C(CCc1nnc2ccc(NCc3ccccc3Cl)nn12)NCC1CCN(C2CCCC2)C1 (configuration not stated),-8.06%
3,COc1cccc(-n2c(=O)c3c(C)c(C(=O)N(C)C)sc3n(CC(=O)NCCc3ccc(OC)c(OC)c3)c2=O)c1,-15.7%
4,Cc1ccc(OCc2nnc(SC3CCc4ccccc4C3=O)n2C)cc1 (configuration not stated),-7.17%
5,COc1ccccc1CSc1ncc(-c2ccc([N+](=O)[O-])cc2)[nH]1,-15.7%
6,Cc1ccc(N2C(=O)C3C(c4ccccc4)(C2=O)C3(c2ccccc2)c2ccccc2)cc1 (configuration not stated),-5.54%
7,CC(=O)N/C(=N/c1nc(C)cc(C)n1)Nc1ccc(F)cc1F,2.96%
8,CCc1ccc(C(=O)NC(=S)Nc2ccccc2N2CCOCC2)cc1,-6.63%
9,OC(c1ccc(Cl)cc1)C(CN1CCOCC1)c1ccccc1 (configuration not stated),-9.47%
10,CC1(C)CC(=O)C=C(c2ccc3ncccc3c2)C1,-1.73%
11,O=P(O)(CP(=O)(c1ccccc1)c1ccccc1)c1ccccc1,-9.44%
12,Cc1ccc(N/N=C2\COC(C)(C)CC2=O)cc1,-4.26%
13,COc1cc2c(cc1OC)C(c1ccc(C)o1)CC(=O)N2 (configuration not stated),6.71% (active)
14,CCC(C)[C@H](NC(=O)N1c2ccccc2NC(=O)[C@@H]1C(C)C)C(=O)N[C@@H](Cc1ccccc1)C(=O)O (some centres not stated),-4.93%
15,CCCCCCSc1ccc([C@@H]2[C@@H]3C(=O)N(CC)C(=O)[C@@H]3[C@]3(C(=O)OC)CCCCN23)cc1OC,-12.2%
16,COCCN(C(=S)Nc1cccc(Cl)c1C)C(C)c1ccco1 (configuration not stated),2.23%
17,Cc1ccc(N2C(=O)CN=C2Nc2nc(C)cc(C)n2)cc1,-1.27%
18,Cc1noc(/C=C/c2ccco2)c1S(=O)(=O)N1CCC(C(=O)Nc2ccc(Cl)cn2)CC1,-2.32%
19,Cc1ccc(S(=O)(=O)N(C)c2ccc(OCC(=O)OCc3ccc(C#N)cc3)cc2)cc1,-6.02%
20,O=C(Oc1ccc(-c2nnco2)cc1)c1ccc(F)c(S(=O)(=O)N2CCOCC2)c1,-5.86%
21,Cc1cc(C(=O)OCC(=O)Nc2ccccc2Cl)c(C)o1,1.55%
22,C=CCNC(=O)COC(=O)CNC(=O)c1cc(Cl)cc([N+](=O)[O-])c1,6.81%
23,Cc1ccc2nc(NC(=O)C3CSC4(C)CCC(=O)N34)sc2c1 (configuration not stated),-1.9%
